The source of these data is ChEMBL document CHEMBL4513216, “Probing the Open Global Health Chemical Diversity Library for Multistage-Active Starting Points for Next-Generation Antimalarials” (ACS Infect Dis, 2020).

A short description of this data set: Toxicity liver stage against HepG2, at 10uM. It is filed as cell-based. More on the design: test concentration 10 uM, cell line HepG2-A16-CD81EGFP. The following applies: human, HepG2-A16-CD81EGFP cells; read-out: INHIBITION
The method in brief:
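Uninfected HepG2-A16-CD81EGFP cells, 3 × 10^3 per well, 1536-well, plated on prespotted compound at 10 μM final, parasite-free screening media added to match infected plates; puromycin 10 μM positive, DMSO 0.5% negative; run in parallel with 48 h PbLuc assay at 37 °C, 5% CO2; viability by CellTiter-Glo luminescence, normalized to controls.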
Take `Cc1cccc(-c2noc([C@@H]3C[C@@H](O)CN3C)n2)c1`: the cytotoxicity at 10 µM was -3.54%.
The value for `Cc1c(C(=O)NCCC(=O)N2CCOCC2)sc2ccc(F)cc12` was 4.5%; that for `CC(C)(C)c1noc(CCCC(=O)N2CCCC(c3ccn[nH]3)C2)n1` (configuration not stated) was -14.2%; that for `c1csc(-c2noc(COCC3CCCO3)n2)c1` (configuration not stated) was -1.62%.
As for `CC(C)n1cnnc1CN(C)Cc1cnc(-c2cccs2)nc1`, the figure is 8.55%.
The value for `COc1c(-c2ccc(O)cc2)oc2cc(O)cc(O)c2c1=O` [ISOKAEMPFERIDE] was 7.8%.
Turning to `CCCNC(=O)C(C)Nc1ccc(OCC)cc1` (configuration not stated) [PROPETAMIDE], the cytotoxicity at 10 µM turned out to be 8.84%.
